In experiment [1] the test system is Staphylococcus aureus. As to the kind of experiment: Antivirulence activity against methicillin-resistant Staphylococcus aureus ATCC 33591 infected in BALB/c mouse model of skin abscess assessed as reduction in spleen histopathological changes at 3 mg/kg injected into shaved area of skin once daily for 4 days measured after 12 hrs post last dose by hematoxylin and eosin staining based optical microscopy. Format: functional, organism-based. The gist of the method: (§1)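 Same MRSA ATCC 33591 skin-abscess model in female BALB/c mice (n=5/group), 40 µL compound at 1.5 or 3 mg/kg injected into the infected shaved skin once daily for 4 days. On day 4 infected skin and heart, liver, spleen, lung, kidney fixed in 4% paraformaldehyde, embedded, sectioned, H&E stained and examined by microscopy; PBS-treated uninfected and vehicle controls.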

For experiment [2], the system named is Staphylococcus aureus. As to the kind of experiment: Antivirulence activity against methicillin-resistant Staphylococcus aureus ATCC 33591 infected in BALB/c mouse model of skin abscess assessed as reduction in liver histopathological changes at 3 mg/kg injected into shaved area of skin once daily for 4 days measured after 12 hrs post last dose by hematoxylin and eosin staining based optical microscopy. Format: functional, organism-based. A digest of the protocol:
as §1

The test system of experiment [3] is Staphylococcus aureus. As to the kind of experiment: Antivirulence activity against methicillin-resistant Staphylococcus aureus ATCC 33591 infected in BALB/c mouse model of skin abscess assessed as preservation of skin integrity at 3 mg/kg injected into shaved area of skin once daily for 4 days measured after 12 hrs post last dose by hematoxylin and eosin staining based optical microscopy. Format: functional, organism-based. The gist of the method: as §1

Experiment [4] has as its system Staphylococcus aureus. As to the kind of experiment: Antivirulence activity against methicillin-resistant Staphylococcus aureus ATCC 33591 infected in BALB/c mouse model of skin abscess assessed as reduction in severe alveolar destruction at 3 mg/kg injected into shaved area of skin once daily for 4 days measured after 12 hrs post last dose by hematoxylin and eosin staining based optical microscopy. In kind it is functional, organism-based. The gist of the method:
as §1

For experiment [5], the system named is Staphylococcus aureus. As to the kind of experiment: Antivirulence activity against methicillin-resistant Staphylococcus aureus ATCC 33591 infected in BALB/c mouse model of skin abscess assessed as reduction in interstitium thickening at 3 mg/kg injected into shaved area of skin once daily for 4 days measured after 12 hrs post last dose by hematoxylin and eosin staining based optical microscopy. Format: functional, organism-based. The gist of the method: as §1

Experiment [6] relates to Staphylococcus aureus. As to the kind of experiment: Antivirulence activity against methicillin-resistant Staphylococcus aureus ATCC 33591 infected in BALB/c mouse model of skin abscess assessed as reduction in heart histopathological changes at 3 mg/kg injected into shaved area of skin once daily for 4 days measured after 12 hrs post last dose by hematoxylin and eosin staining based optical microscopy. In kind it is functional, organism-based. The gist of the method: as §1

Experiment [7] deals with Staphylococcus aureus. Description: Antivirulence activity against methicillin-resistant Staphylococcus aureus ATCC 33591 infected in BALB/c mouse model of skin abscess assessed as reduction in kidney histopathological changes at 3 mg/kg injected into shaved area of skin once daily for 4 days measured after 12 hrs post last dose by hematoxylin and eosin staining based optical microscopy. Format: functional, organism-based. The gist of the method:
as §1

Experiment [8] has as its system Staphylococcus aureus. Description: Antivirulence activity against methicillin-resistant Staphylococcus aureus ATCC 33591 infected in BALB/c mouse model of skin abscess assessed as reduction in skin inflammation at 3 mg/kg injected into shaved area of skin once daily for 4 days measured after 12 hrs post last dose by hematoxylin and eosin staining based optical microscopy. In kind it is functional, organism-based. A digest of the protocol: as §1

Experiment [9] deals with ATP-dependent Clp protease proteolytic subunit (Escherichia coli (strain K12), UniProt P0A6G7). Description: Inhibition of Escherichia coli ClpP.
Sequence of ATP-dependent Clp protease proteolytic subunit (Escherichia coli (strain K12), UniProt P0A6G7) (P0A6G7 whole entry): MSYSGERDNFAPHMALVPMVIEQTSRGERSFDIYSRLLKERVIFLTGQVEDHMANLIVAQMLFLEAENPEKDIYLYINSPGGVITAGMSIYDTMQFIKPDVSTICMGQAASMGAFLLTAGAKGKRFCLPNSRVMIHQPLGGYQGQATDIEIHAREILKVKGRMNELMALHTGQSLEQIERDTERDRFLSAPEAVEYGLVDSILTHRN
Experiment [10] deals with T1, ATP-dependent Clp protease proteolytic subunit (Staphylococcus aureus (strain NCTC 8325), UniProt Q2G036).
T1 sequence (Q2G036 whole entry): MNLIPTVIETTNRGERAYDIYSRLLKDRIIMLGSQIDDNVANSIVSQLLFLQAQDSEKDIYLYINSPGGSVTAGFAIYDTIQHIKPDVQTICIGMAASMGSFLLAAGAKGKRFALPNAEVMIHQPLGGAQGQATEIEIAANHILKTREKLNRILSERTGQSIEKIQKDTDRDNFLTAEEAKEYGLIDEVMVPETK
Description: Binding affinity to N-terminal His6-sumo-tagged full length Staphylococcus aureus ClpP expressed in Escherichia coli […] by ITC analysis. A digest of the protocol:
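ITC at 500 rpm stirring after 150 s equilibration. A discarded 1 μL first injection, then 19 injections of 2 μL over 5 s each, 2–3 min apart, into 200 μL sample cell. Reference power 7 μcal/s, high gain, 5-s filter, baseline-corrected fit.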
A general note: Isothermal titration calorimetry measures the heat released or taken up as one component is titrated into another.

Experiment [11] addresses T2, ATP-dependent Clp protease proteolytic subunit (Staphylococcus aureus (strain NCTC 8325)) (UniProt Q2G036).
T2 sequence (whole entry): T1 sequence (Q2G036 whole entry)
Description: Inhibition of N-terminal His6-sumo-tagged full length Staphylococcus aureus ClpP expressed in Escherichia coli […] assessed as enzyme activity recovery level at 20-fold molar excess pre-incubated for 10 mins before Suc-LY-AMC addition and measured after 1 hr followed by dialysis up to 72 hrs by fluorescence based assay relative to control. The arrangement: scale not given: the % may be the effect or the level left. A digest of the protocol:
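ClpP (1 μM, 100 mM Hepes pH 7.0, 100 mM NaCl) incubated 1 h at RT with 20-fold molar excess inhibitor or DMSO. Dialyzed at 4 °C, buffer changed after 6 h and then every 24 h. Aliquots assayed for peptidase activity with Suc-LY-AMC. Thrice, single sample.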

The target in experiment [12] is T1, ATP-dependent Clp protease proteolytic subunit. As to the kind of experiment: Binding affinity to N-terminal His6-sumo-tagged full length Staphylococcus aureus ClpP expressed in Escherichia coli […] assessed as shifting of melting peak of SaClpP by differential scanning calorimetry analysis. A digest of the protocol:
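DSC: 0.5 mg/mL (25 µM) SaClpP with 100 µM compound or two-fold dilution series, RT; scanned 30-90 °C at 1 °C/min, buffer-buffer scan subtracted; Tm from thermogram peak maximum; single run.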
(In DSC, transitions show as peaks or steps in heat flow.)

In experiment [13] the target is 20S proteasome (Homo sapiens) (UniProt P49721+P20618+P28074+P28062+P28065+P28072+P25786+P25787+P25788+P25789+P28066+P60900+O14818+Q8TAA3+P40306+A5LHX3+P49720+P28070+Q99436). As to the kind of experiment: Inhibition of 20S proteasome (unknown origin) pre-incubated before Suc-LLVY-AM addition and measured after 1 hr by fluorescence based assay. Format: protein-complex assay.

Experiment [14] concerns Staphylococcus aureus. Description: Inhibition of Staphylococcus aureus ClpXP expressed in Escherichia coli […] at 1 to 100 uM using FITC-casein substrate in presence of ATP-regenerating system incubated for 50 mins by fluorescence based assay. A digest of the protocol:
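3.6 μM SaClpP with 3 μM SaClpX in 25 mM Hepes pH 7.5, 20 mM MgCl2, 30 mM KCl, 0.03% Tween 20, 10% glycerol, 2 mM DTT. ATP regeneration: 4 mM ATP, 20 U/mL creatine kinase, 16 mM creatine phosphate. FITC-casein 0.048 mg/mL, 494/521 nm for 50 min; slope 300–1200 s vs DMSO. Thrice, triplicate wells.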

Experiment [15] in a line: Inhibition of Pseudomonas aeruginosa ClpP1 expressed in Escherichia coli […] pre-incubated for 10 mins before Suc-LY- AMC addition and measured after 1 hr by fluorescence based assay relative to control. A digest of the protocol: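 PaClpP1 (0.5 μM monomer) in 25 mM Tris-Cl pH 7.5, 150 mM NaCl. Preincubated 10 min at RT with inhibitor, two-fold dilutions over 8 steps from 50 μM. Then 50 μM Suc-LY-AMC, 380/440 nm for 1 h at 37 °C, slopes normalized to DMSO. Thrice, triplicate wells.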

Experiment [16] concerns the target T2, ATP-dependent Clp protease proteolytic subunit (Staphylococcus aureus (strain NCTC 8325)). Description: Binding affinity to N-terminal His6-sumo-tagged full length Staphylococcus aureus ClpP expressed in Escherichia coli […] assessed as change in melting temperature at 100 uM by differential scanning calorimetry analysis. The gist of the method: (§2)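 DSC: SaClpP at 0.5 mg/mL (25 μM) incubated at RT with 100 μM inhibitor in assay buffer. Scanned at 1 °C/min over 30–90 °C, with a buffer-buffer scan subtracted. Tm taken as the thermogram peak maximum. Run once, single sample.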

Experiment [17] has the same target. Description: Inhibition of N-terminal His6-sumo-tagged full length Staphylococcus aureus ClpP expressed in Escherichia coli […] at 3 uM pre-incubated for 10 mins before 200 uM to 1 mM Suc-LY-AMC addition and measured after 1 hr by fluorescence based assay relative to control. The gist of the method:
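SaClpP (1 μM) in 100 mM Hepes pH 7.0, 100 mM NaCl preincubated 10 min at RT with 3 μM inhibitor. Suc-LY-AMC at 200 μM or 1 mM, fluorescence at 380/440 nm for 1 h at 37 °C. Slope relative to DMSO; three independent replicates.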

For experiment [18] the target is unchanged. As to the kind of experiment: Binding affinity to N-terminal His6-sumo-tagged full length Staphylococcus aureus ClpP expressed in Escherichia coli […] assessed as melting temperature at 100 uM by differential scanning calorimetry analysis (reference value: 50.8 degC). The gist of the method: as §2
The nature of experiment [19]: Inhibition of AlgW (unknown origin) up to 100 uM pre-incubated for 10 mins before Abz-T-V-A-W-pNA addition and measured after 1 hr by fluorescence based assay.
Experiment [20] addresses Coagulation factor X (Homo sapiens) (UniProt P00742). Description: Inhibition of human F10a up to 100 uM pre-incubated for 10 mins before Pefachrome Fxa addition and measured after […] based assay.
Experiment [21] can be described thus: Inhibition of human ClpP (57 to 277 residues) expressed in Escherichia coli […] pre-incubated for 10 mins before Ac-WLA-AMC addition and measured after 1 hr by fluorescence based assay relative to control. A digest of the protocol: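 hClpP (3.5 μM monomer) in 25 mM Tris-HCl pH 8.0, 100 mM KCl. Preincubated 10 min at RT with inhibitor, two-fold dilutions over 8 steps from 100 μM. Then 100 μM Ac-WLA-AMC, 380/440 nm for 1 h at 37 °C, slopes normalized to DMSO. Thrice, triplicate wells.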

The source made the active and inactive calls. No cut-off for these calls is given here. Where a SMILES comes first, the peptide text is derived from it. The star is where a group is joined. Cbz = O=C(OCc1ccccc1)*; CH2Cl = ClC*

Sequence of Coagulation factor X (Homo sapiens) (P00742 41-179 limits assumed): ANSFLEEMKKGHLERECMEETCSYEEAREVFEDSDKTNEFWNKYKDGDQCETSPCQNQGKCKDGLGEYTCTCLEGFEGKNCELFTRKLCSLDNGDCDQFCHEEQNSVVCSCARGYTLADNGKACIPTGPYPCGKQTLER
Sequence of Coagulation factor X (Homo sapiens) (P00742 235-488 limits assumed): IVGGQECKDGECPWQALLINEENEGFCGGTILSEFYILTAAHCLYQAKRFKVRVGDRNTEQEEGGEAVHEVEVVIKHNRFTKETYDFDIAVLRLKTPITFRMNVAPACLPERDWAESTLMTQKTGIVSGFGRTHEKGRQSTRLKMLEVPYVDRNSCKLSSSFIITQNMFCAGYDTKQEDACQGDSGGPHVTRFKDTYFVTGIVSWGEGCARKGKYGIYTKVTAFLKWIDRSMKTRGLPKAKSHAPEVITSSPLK

With `CN[C@H](CC(C)C)C(=O)N[C@H]1C(=O)N[C@@H](CC(N)=O)C(=O)N[C@H]2C(=O)N[C@H]3C(=O)N[C@H](C(=O)N[C@H](C(=O)O)c4cc(O)cc(O)c4-c4cc3ccc4O)[C@H](O)c3ccc(c(Cl)c3)Oc3cc2cc(c3O[C@@H]2O[C@H](CO)[C@@H](O)[C@H](O)[C@H]2O[C@H]2C[C@](C)(N)[C@H](O)[C@H](C)O2)Oc2ccc(cc2Cl)[C@H]1O`, the result with Staphylococcus aureus [1], with Staphylococcus aureus [2], with Staphylococcus aureus [3], with Staphylococcus aureus [4], with Staphylococcus aureus [5] and with Staphylococcus aureus [6] was Active. Moreover, the outcome in the experiment with Staphylococcus aureus [7] and in the experiment with Staphylococcus aureus [8] was Active.

The compound `CC(C)C[C@H](NC(=O)OCc1ccccc1)C(=O)N[C@@H](Cc1ccc(O)cc1)C(=O)CCl` (Cbz-Leu-Tyr-CH2Cl) showed a 50% inhibitory concentration (IC50) in experiment [9] of 14.4 µM.

With `CC(C)C[C@H](NC(=O)CNC(=O)c1cc(Cl)ccc1Cl)B1OC(=O)CC(CC(=O)O)(C(=O)O)O1` (stereo partly specified), in experiment [10], the dissociation constant Kd was 7.3 µM. The Activity in [11] came out at 100%. In addition, the EC50 in [12] came out at 19.9 µM. Also, the inhibition entry in experiment [13] and in experiment [17] was “Active” each time. The inhibition result (in the experiment on Staphylococcus aureus [14]; in [19]; in [20]) was “inactive” each time. The half-maximal inhibitory concentration (IC50) in experiment [15] and in experiment [21] was 3 to 25 µM each time. Further, the thermal shift (ΔTm) in experiment [16] is 29.5 to 42.2 °C. In addition, the Tm in [18] worked out at 66.5 °C.

For orientation: IC50 means the concentration that inhibits the measured activity by half. The Kd is the concentration at which binding is half-saturated. Usually ΔTm stands for the change in melting temperature against a reference sample.

Values taken from ChEMBL document CHEMBL4402562, “Discovery of Novel Peptidomimetic Boronate ClpP Inhibitors with Noncanonical Enzyme Mechanism as Potent Virulence Blockers in Vitro and in Vivo” (J Med Chem, 2020).
